Results: PMC4460194 (Current Therapeutic Research, Clinical and Experimental, 2015)
Where two headings read alike, the source gives them in different places.

Experiments:
[1] = Single-dose pharmacokinetic study of pitavastatin calcium tablets; assay type: in vivo, human (healthy Chinese volunteers); settings: for half-life / AUC(0-inf) / AUC(0-t) / Tmax / Vd / clearance / Cmax: human, plasma
Outline: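 Randomized 3-way crossover in healthy Chinese volunteers (6 male, 6 female) with 5-day washouts. Single oral 1, 2 or 4 mg tablets were given after a 12-h fast with 200 mL water; meals at 4 and 10 h. Venous samples were taken predose and from 0.25 to 36 h. Heparinised plasma was analysed by LC-MS/MS (0.287–287 ng/mL). Noncompartmental analysis: Cmax/Tmax observed; AUC0–t by linear trapezoidal rule; AUC0–∞ = AUC0–t + Ct/λ.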

[2] = assay type: in vivo, human (healthy Chinese volunteers); settings: for Cav: 2 mg multiple dose
Outline: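 Healthy Chinese volunteers (18–27 years, BMI 19–24) took a 2-mg tablet of the test compound orally once daily for 6 days. Predose samples were taken on days 3–5. On day 6, samples were taken predose and from 0.25 to 48 h. Heparinised plasma was stored at –20°C and extracted into diethyl ether-dichloromethane. LC-MS/MS range was 0.287–287 ng/mL. Noncompartmental analysis; accumulation index = AUC(multiple-dose)/AUC(single-dose).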

Tolerability assessment = assay type: in vivo, human (healthy Chinese volunteers); settings: single doses of 1 mg, 2 mg, or 4 mg and multiple doses of 2 mg once daily for 6 days, all subjects
[3] = Stability tests of the analyte in human plasma; assay type: in vitro ADME
[4] = test system: albumin and alpha-1-acid glycoprotein; settings: primarily to albumin and alpha-1-acid glycoprotein; cited from earlier work
[5] = animal studies, tissue distribution; cited from earlier work
[6] = OATP 388GA + 388GG mutant group vs 388AA wild-type group; cited from earlier work
[7] = did not convert to Pi-LAC; cited from earlier work
[8] = multiple dose 2 mg once daily for 6 days, n = 11, mean (SD)

- half-life ([1]; both, oral): ~10 h
- AUC(0-inf) ([1]; both, oral, 1 mg): 206 ng·h/mL
- AUC(0-t) ([1]; both, oral, 1 mg): 190 ng·h/mL
- Tmax ([1]; both, oral, 1 mg): 0.63 h
- Vd ([1]; both, oral, 1 mg): 79.9 L
- clearance ([1]; both, oral, 1 mg): 84.8 mL/min
- half-life ([1]; both, oral, 1 mg): 11 h
- AUC(0-inf) ([1]; both, oral, 2 mg): 321 ng·h/mL
- AUC(0-t) ([1]; both, oral, 2 mg): 308 ng·h/mL
- Tmax ([1]; both, oral, 2 mg): 0.65 h
- Vd ([1]; both, oral, 2 mg): 86.9 L
- clearance ([1]; both, oral, 2 mg): 108 mL/min
- half-life ([1]; both, oral, 2 mg): 9.52 h
- AUC(0-inf) ([1]; both, oral, 4 mg): 828 ng·h/mL
- AUC(0-t) ([1]; both, oral, 4 mg): 785 ng·h/mL
- Tmax ([1]; both, oral, 4 mg): 0.79 h
- Vd ([1]; both, oral, 4 mg): 72.5 L
- clearance ([1]; both, oral, 4 mg): 85.5 mL/min
- half-life ([1]; both, oral, 4 mg): 10.4 h
- Tmax ([1]; both, po): ≤ 1 h
- Cmax ([1]; both, po, 1 mg): 66.8 ng/mL
- Cmax ([1]; both, po, 2 mg): 106 ng/mL
- Cmax ([1]; both, po, 4 mg): 233 ng/mL
- AUC(0-t) ([1]; female, oral, 1 mg): 204 ng·h/mL
- Cmax ([1]; female, oral, 1 mg): 71 ng/mL
- Tmax ([1]; female, oral, 1 mg): 0.67 h
- Vd ([1]; female, oral, 1 mg): 73.3 L
- clearance ([1]; female, oral, 1 mg): 77.5 mL/min
- half-life ([1]; female, oral, 1 mg): 9.69 h
- AUC(0-t) ([1]; female, oral, 2 mg): 330 ng·h/mL
- Cmax ([1]; female, oral, 2 mg): 114 ng/mL
- Tmax ([1]; female, oral, 2 mg): 0.67 h
- Vd ([1]; female, oral, 2 mg): 87.5 L
- clearance ([1]; female, oral, 2 mg): 102 mL/min
- half-life ([1]; female, oral, 2 mg): 9.95 h
- Cmax ([1]; female, oral, 4 mg): 253 ng/mL
- Tmax ([1]; female, oral, 4 mg): 0.9 h
- Vd ([1]; female, oral, 4 mg): 72.7 L
- clearance ([1]; female, oral, 4 mg): 83 mL/min
- half-life ([1]; female, oral, 4 mg): 11.8 h
- AUC(0-t) ([1]; male, oral, 1 mg): 176 ng·h/mL
- Cmax ([1]; male, oral, 1 mg): 62.6 ng/mL
- Tmax ([1]; male, oral, 1 mg): 0.58 h
- Vd ([1]; male, oral, 1 mg): 86.4 L
- clearance ([1]; male, oral, 1 mg): 92 mL/min
- half-life ([1]; male, oral, 1 mg): 12.3 h
- AUC(0-t) ([1]; male, oral, 2 mg): 286 ng·h/mL
- Cmax ([1]; male, oral, 2 mg): 98.4 ng/mL
- Tmax ([1]; male, oral, 2 mg): 0.63 h
- Vd ([1]; male, oral, 2 mg): 86.4 L
- clearance ([1]; male, oral, 2 mg): 114 mL/min
- half-life ([1]; male, oral, 2 mg): 9.08 h
- AUC(0-t) ([1]; male, oral, 4 mg): 690 ng·h/mL
- Cmax ([1]; male, oral, 4 mg): 209 ng/mL
- Tmax ([1]; male, oral, 4 mg): 0.65 h
- Vd ([1]; male, oral, 4 mg): 72.2 L
- clearance ([1]; male, oral, 4 mg): 98.5 mL/min
- half-life ([1]; male, oral, 4 mg): 8.72 h
- correlation coefficient of dose-proportionality linear regression for AUC0−t ([1]; single dosing 1 mg, 2 mg, 4 mg): 0.92
- correlation coefficient of dose-proportionality linear regression for AUC0−∞ ([1]; single dosing 1 mg, 2 mg, 4 mg): 0.91
- correlation coefficient of dose-proportionality linear regression for Cmax ([1]; single dosing 1 mg, 2 mg, 4 mg): 0.86
- accumulation index (Cmax, multiple-dose/Cmax, single-dose) ([2]; 2 mg multiple dose vs 2 mg single dose, mean (SD)): 0.85 (0.23)
- accumulation index (AUC) ([2]; 2 mg multiple dose vs 2 mg single dose, ratio of AUC, mean (SD)): 0.98 (0.28)
- Cav ([2]; female (n = 6), mean (SD)): 11.65 (6.58) ng/mL
- Cav ([2]; male (n = 5), mean (SD)): 10.32 (1.86) ng/mL
- steady state of plasma pitavastatin concentration achieved ([2]; 2 mg once daily, day of multiple dosing): ~4 days
- Cav (steady-state concentration) [2, 8]: 11.05 (4.85) ng/mL
- Cmin (steady-state trough concentration) [2, 8]: 2.58 (0.92) ng/mL
- stability in human plasma ([3]; after 3 freeze-thaw cycles (80°C to room temperature)): stable
- stability in human plasma ([3]; at −20°C for 80 days): stable
- stability of processed samples ([3]; processed samples at room temperature for 8 hours): stable
Structure (SMILES): O=C(O)C[C@H](O)C[C@H](O)/C=C/c1c(C2CC2)nc2ccccc2c1-c1ccc(F)cc1 [pitavastatin]
- tolerability (Tolerability assessment): well tolerated
- protein binding ratio [4]: 96%
- liver levels relative to plasma [5]: approximately 54 times
- AUC higher than wild type [6]: about 80%
- Cmax higher than wild type [6]: ~71%
- oral elimination lower than wild type [6]: about 35%
- stability in human plasma (conversion to Pi-LAC) [7]: stable
